Measurements published in ChEMBL document CHEMBL1629474, “Massive screening yields novel and selective Trypanosoma cruzi triosephosphate isomerase dimer-interface-irreversible inhibitors with anti-trypanosomal activity” (Eur J Med Chem, 2010).
Activity calls are given as the source filed them. No rule for the calls is given here.

Legend:
Trypanosoma cruzi [1] = assay: Antiparasitic activity against Trypanosoma cruzi T2 epimastigotes assessed as growth inhibition at 25 uM after 5 days; format: functional; details: for inhibition of growth at 25 µM: T2, 120 h, read-out: GI
Method in brief: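 Late-log epimastigotes were grown axenically at 28 °C in BHI-tryptose with 5% fetal calf serum and seeded at 2×10^6/mL in medium containing compound (DMSO stock; final DMSO ≤1%, 1% DMSO control). Growth was read as A590 at day 0 and day 5. Inhibition = {1 − [(Ap − A0p)/(Ac − A0c)]} × 100. Means of two experiments.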

[2] = biological target: Triosephosphate isomerase, glycosomal (Trypanosoma cruzi) (UniProt P52270); assay: Inhibition of Trypanosoma cruzi triosephosphate isomerase at 400 uM after 2 hrs
Triosephosphate isomerase, glycosomal (Trypanosoma cruzi), sequence (P52270 whole entry): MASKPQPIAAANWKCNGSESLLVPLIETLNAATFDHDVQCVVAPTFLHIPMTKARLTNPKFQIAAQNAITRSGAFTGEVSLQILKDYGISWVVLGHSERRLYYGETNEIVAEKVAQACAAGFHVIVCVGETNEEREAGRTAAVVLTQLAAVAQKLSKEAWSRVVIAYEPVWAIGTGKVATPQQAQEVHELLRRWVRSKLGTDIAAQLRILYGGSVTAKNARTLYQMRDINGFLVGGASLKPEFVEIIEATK
Method in brief: (§1)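 Recombinant E. coli-expressed enzyme, dialyzed into 100 mM triethanolamine/10 mM EDTA pH 7.4, was incubated with compound (DMSO stock) in 100 mM triethanolamine, 10 mM EDTA, pH 7.4, 10% DMSO at 36 °C for 2 h. An aliquot was then assayed for activity (glyceraldehyde 3-phosphate to dihydroxyacetone phosphate, α-glycerol phosphate dehydrogenase-coupled) with 5 ng enzyme. Irreversible inhibition was scored as loss of activity; means of two experiments.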

[3] = Selectivity for Trypanosoma cruzi triosephosphate isomerase over human triosephosphate isomerase
[4] = biological target: Triosephosphate isomerase, glycosomal (Trypanosoma cruzi) (UniProt P52270); assay: Inhibition of Trypanosoma cruzi triosephosphate isomerase at 100 uM after 2 hrs; method in brief: as §1
Trypanosoma cruzi [5] = assay: Antiparasitic activity against Trypanosoma cruzi T2 epimastigotes assessed as growth inhibition; format: functional; details: read-out: ID50 (the source's name)
Method in brief: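 Epimastigotes were cultured at 28 °C in BHI-tryptose plus 5% fetal calf serum and seeded at 2×10^6/mL with increasing compound concentrations (from DMSO stock; final DMSO ≤1%). Growth was followed as A590 against untreated controls. ID50 was the concentration halving absorbance relative to controls. Means of two experiments.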

[6] = biological target: Triosephosphate isomerase, glycosomal (Trypanosoma cruzi, UniProt P52270); assay: Inhibition of Trypanosoma cruzi triosephosphate isomerase after 2 hrs; method in brief: as §1
Triosephosphate isomerase, glycosomal, sequence (P52270 whole entry): as above

[7] = biological target: Triosephosphate isomerase (Homo sapiens) (UniProt P60174); assay: Inhibition of human triosephosphate isomerase at 100 uM after 2 hrs; method in brief: as §1
Triosephosphate isomerase (Homo sapiens), sequence (P60174 whole entry): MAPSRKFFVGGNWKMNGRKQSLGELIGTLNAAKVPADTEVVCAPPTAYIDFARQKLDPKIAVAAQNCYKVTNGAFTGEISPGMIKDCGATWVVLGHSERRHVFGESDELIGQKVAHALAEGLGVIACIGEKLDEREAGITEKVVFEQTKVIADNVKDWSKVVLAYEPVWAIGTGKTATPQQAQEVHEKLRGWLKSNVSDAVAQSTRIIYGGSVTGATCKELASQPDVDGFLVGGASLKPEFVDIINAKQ

| SMILES | inhibition [2] [%] | Ratio [3] | inhibition [4] [%] | IC50 (Trypanosoma cruzi [5]) [µM] | IC50 [6] [µM] | inhibition [7] [%] | Activity (Trypanosoma cruzi [1]) | inhibition of growth at 25 µM (Trypanosoma cruzi [1]) [%] |
| --- | --- | --- | --- | --- | --- | --- | --- | --- |
| Nc1ccc(-c2ccccc2)cc1[N+](=O)[O-] | 93 | > 4 | 47 | – | – | – | – | – |
| CCCCCCN1C(=O)C(=Cc2ccc([N+](=O)[O-])cc2)C(=O)N(CCCCCC)S1(=O)=O | 98 | > 4 | 26 | – | – | – | Active | – |
| O=c1cc(-c2ccccc2)oc2ccccc12 [FLAVONE] | 83 | > 4 | 52 | > 25 | – | – | – | 19.1 |
| O=C1C(=Cc2ccc([N+](=O)[O-])o2)C(=O)N(Cc2ccccc2)S(=O)(=O)N1Cc1ccccc1 | 82 | > 4 | 82 | 50 | 13 | 0 | – | 20.8 |
| O=C1C(=Cc2ccc([N+](=O)[O-])cc2)C(=O)N(Cc2ccccc2)S(=O)(=O)N1Cc1ccccc1 | 74 | > 4 | 28 | – | – | – | Active | – |
| C/C(=C\c1cccs1)[N+](=O)[O-] | 95 | > 4 | 53 | > 25 | – | – | – | 14.6 |
| C/C(=C\c1ccc(Br)cc1)[N+](=O)[O-] | 95 | > 4 | 0 | – | – | – | Active | – |
| c1ccc(-c2nsc(-c3ccccc3)n2)cc1 | 74 | > 4 | 45 | 25 | – | – | – | 50 |
| Cc1ccc(-c2nsc(=O)[nH]2)cc1 | 95 | – | 98 | > 25 | 3.5 | 59 | – | 0 |
| NC1=NS(=O)(=O)N=C(N)C1=Cc1ccc([N+](=O)[O-])o1 | 100 | > 4 | 99 | 50 | 20 | – | – | 22.2 |
| O=C(Cn1ccnc1[N+](=O)[O-])NCc1ccccc1 [BENZNIDAZOLE] | 18 | > 4 | – | 7.4 | – | – | Active | – |
| Cc1ccc(-c2nsc(S(=O)(=O)c3ccc(C)cc3)n2)cc1 | 78 | > 4 | 57 | 5 | – | – | – | 100 |
| C/C(=C\c1ccc2c(c1)OCO2)[N+](=O)[O-] | 74 | > 4 | 55 | 5.1 | – | – | – | 100 |
| O=c1oc(-c2ccccc2)ns1 | 96 | > 4 | 81 | 22 | 10 | 0 | – | 59 |
| O=C1C(=Cc2ccc([N+](=O)[O-])s2)C(=O)N(Cc2ccccc2)S(=O)(=O)N1Cc1ccccc1 | 77 | > 4 | 84 | – | – | – | Active | – |
| O=C1C(=Cc2ccc([N+](=O)[O-])s2)C(=O)N(CCc2ccccc2)S(=O)(=O)N1CCc1ccccc1 | 82 | > 4 | 68 | – | – | – | Active | – |
| CCOC(=O)c1nc(-c2cc(C(C)(C)C)c(O)c(C(C)(C)C)c2)ns1 | 87 | > 4 | 65 | – | – | – | Active | – |
| O=C1C(=Cc2ccc([N+](=O)[O-])cc2)C(=O)N(CCc2ccccc2)S(=O)(=O)N1CCc1ccccc1 | 85 | > 4 | 58 | – | – | – | Active | – |
| CCCN(CCCCCn1nc(OCc2ccccc2)c2cc([N+](=O)[O-])ccc21)CCC(C)C1CC=C(C)CC1 (stereo not given) | 11 | > 4 | – | – | – | – | Active | – |
| CC1(C)[N+]([O-])=c2ccc(C3OCCO3)cc2=[N+]1[O-] | 36 | > 4 | – | – | – | – | Active | – |
| N#Cc1c2ccccc2[n+]([O-])n1-c1cccc2ccccc12 | 16 | > 4 | – | – | – | – | Active | – |
| [O-][n+]1onc2ccc(/C=C/c3ccc4c(c3)OCO4)cc21 | 70 | > 4 | 21 | – | – | – | Active | – |
| O=C(/C=C/c1cccs1)c1ccccc1O | 25 | > 4 | – | – | – | – | Active | – |

The next lines start with results.

| inhibition [2] [%] | Ratio [3] | inhibition [4] [%] | IC50 (Trypanosoma cruzi [5]) [µM] | IC50 [6] [µM] | inhibition [7] [%] | SMILES | Activity (Trypanosoma cruzi [1]) | inhibition of growth at 25 µM (Trypanosoma cruzi [1]) [%] |
| --- | --- | --- | --- | --- | --- | --- | --- | --- |
| 75 | > 4 | 45 | – | – | – | C=CCNC(=S)N/N=C\c1ccccc1OCc1ccc2no[n+]([O-])c2c1 | Active | – |
| 0 | > 4 | 17 | – | – | – | CCCCNC(=O)N/N=C/c1ccc([N+](=O)[O-])o1 | Active | – |
| 92 | > 4 | 0 | – | – | – | Cc1c(CNc2ccc3ccccc3c2)no[n+]1[O-] | Active | – |
| 71 | > 4 | 82 | – | – | – | O=[N+]([O-])c1ccc(C=Cc2ccc3no[n+]([O-])c3c2)s1 | Active | – |
| 100 | > 4 | 76 | – | – | – | COc1ccc(CCNC(=O)N/N=C/c2ccc([N+](=O)[O-])o2)cc1OC | Active | – |
| 87 | > 4 | 69 | > 25 | – | – | CCOC(=O)c1nc(-c2ccccc2)ns1 | – | 25 |
| 100 | > 4 | 25 | – | – | – | O=[N+]([O-])c1ccc(/C=N/NC(=S)Nc2ccccc2)s1 | Active | – |
| 85 | > 4 | 49 | 25 | – | – | CC1=CC(=N/O)/C(=N\O)C=C1 | – | 50 |
| 100 | > 4 | 0 | – | – | – | [O-][n+]1onc2ccc(/C=N/N=C/c3cc(Br)ccc3O)cc21 | Active | – |
| 82 | > 4 | 36 | – | – | – | NC(=O)N/N=C/c1ccc(OCc2ccc3no[n+]([O-])c3c2)cc1 | Active | – |
| 100 | > 4 | 32 | – | – | – | O=C(N/N=C/c1ccc([N+](=O)[O-])o1)Nc1ccc2ccccc2c1 | Active | – |
| 100 | > 4 | 75 | – | – | – | O=[N+]([O-])c1ccc(/C=C/C=N/NC(=S)Nc2ccccc2)o1 | Active | – |
| 82 | > 4 | 20 | – | – | – | O=C(N/N=C/c1ccc([N+](=O)[O-])o1)Nc1cccc2ccccc12 | Active | – |
| 87 | > 4 | 56 | > 25 | – | – | Cc1c(/C=N/NC(N)=S)no[n+]1[O-] | – | 24.7 |
| 93 | > 4 | 35 | – | – | – | O=S(=O)(c1ccccc1)c1no[n+]([O-])c1S(=O)(=O)c1ccccc1 | Active | – |
| 72 | > 4 | 45 | > 25 | – | – | [O-][n+]1onc(-c2ccccc2)c1CNc1cccc2ccccc12 | – | 24.7 |
| 73 | > 4 | 27 | – | – | – | [O-][n+]1onc2ccc(/C=C/c3cccs3)cc21 | Active | – |
| 85 | > 4 | 57 | – | – | – | NC(=S)N/N=C/c1ccc([N+](=O)[O-])o1 | Active | – |
| 88 | > 4 | 47 | – | – | – | [O-][n+]1onc2ccc(/C=C/Sc3ccc(F)cc3)cc21 | Active | – |
| 80 | > 4 | 13 | – | – | – | [O-][n+]1onc2ccc(/C=C/c3ccc4nonc4c3)cc21 | Active | – |
| 100 | > 4 | 47 | – | – | – | O=C(N/N=C/C=C/c1ccc([N+](=O)[O-])o1)Nc1ccc2ccccc2c1 | Active | – |
| 73 | > 4 | – | – | – | – | NC(=O)N/N=C/c1ccc2no[n+]([O-])c2c1 | Active | – |
| 69 | > 4 | – | – | – | – | [O-][n+]1onc2ccc(/C=C\[S+]([O-])c3ccccc3)cc21 (stereo not given) | Active | – |
| 39 | > 4 | – | – | – | – | CCCCCCOC(=O)N/N=C/C=C/c1ccc([N+](=O)[O-])o1 | Active | – |
| 11 | > 4 | – | – | – | – | O=[N+]([O-])c1ccccc1C=Cc1ccc2no[n+]([O-])c2c1 | Active | – |
| 27 | > 4 | – | – | – | – | O=C(N/N=C/c1ccc([N+](=O)[O-])o1)Oc1ccccc1 | Active | – |
